Converted amounts (≈) assume the structure as drawn.
What was measured:
[1] = test system: Mycobacterium tuberculosis; test: Antitubercular activity against dormant stage of Mycobacterium tuberculosis H37Ra ATCC 25177 after 12 days by XTT reduction menadione assay; assay type: functional; conditions: H37Ra ATCC 25177, 288 h
How it was run: (§1)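 M. tuberculosis H37Ra (ATCC 25177), grown to log phase (OD 1.0) in M. pheli medium from -70°C stock, subcultured once before inoculation. Incubation 8 days (active) or 12 days (dormant). XRMA read-out as absorbance at 470 nm.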

[2] = Selectivity index, ratio of GI50 for human A549 cells to MIC for active stage of Mycobacterium tuberculosis H37Ra ATCC 25177; assay type: toxicity; conditions: read-out: Selectivity Index
How it was run: (§2)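 Selectivity index is the cytotoxic GI50 against the named human cell line divided by the antimycobacterial value. Activity counted as specific when SI >10.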

[3] = Cytotoxicity against human THP1 cells assessed as growth inhibition by MTT assay; assay type: cell-based; conditions: THP-1 cells
How it was run: (§3)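 MTT assay in duplicate on THP-1 leukaemia, A549 lung adenocarcinoma, PANC-1 pancreatic adenocarcinoma and HeLa cervical carcinoma cells, all obtained from ECCC.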

[4] = Cytotoxicity against human PANC1 cells assessed as growth inhibition by MTT assay; assay type: cell-based; conditions: PANC-1 cells; how it was run: as §3
[5] = Cytotoxicity against human A549 cells assessed as growth inhibition by MTT assay; assay type: cell-based; how it was run: as §3
[6] = Selectivity index, ratio of GI50 for human A549 cells to MIC for active stage of Mycobacterium tuberculosis H37Ra ATCC 25177 infected in human THP1 cells; assay type: toxicity, cell-based; conditions: read-out: Selectivity Index; how it was run: as §2
[7] = Selectivity index, ratio of GI50 for human HeLa cells to MIC for active stage of Mycobacterium tuberculosis H37Ra ATCC 25177; assay type: toxicity, cell-based; conditions: read-out: Selectivity Index; how it was run: as §2
[8] = Selectivity index, ratio of GI50 for human PANC1 cells to MIC for active stage of Mycobacterium tuberculosis H37Ra ATCC 25177; assay type: toxicity; conditions: PANC-1 cells, read-out: Selectivity Index; how it was run: as §2
[9] = Selectivity index, ratio of GI50 for human A549 cells to MIC for dormant stage of Mycobacterium tuberculosis H37Ra ATCC 25177 infected in human THP1 cells; assay type: toxicity, cell-based; conditions: read-out: Selectivity Index; how it was run: as §2
[10] = Selectivity index, ratio of GI50 for human PANC1 cells to MIC for dormant stage of Mycobacterium tuberculosis H37Ra ATCC 25177; assay type: toxicity; conditions: PANC-1 cells, read-out: Selectivity Index; how it was run: as §2
[11] = test system: Mycobacterium tuberculosis; test: Antitubercular activity against active stage of Mycobacterium tuberculosis H37Ra ATCC 25177 after 8 days by XTT reduction menadione assay; assay type: functional; conditions: H37Ra ATCC 25177, 192 h; how it was run: as §1
[12] = Selectivity index, ratio of GI50 for human A549 cells to MIC for dormant stage of Mycobacterium tuberculosis H37Ra ATCC 25177; assay type: toxicity; conditions: read-out: Selectivity Index; how it was run: as §2
[13] = Selectivity index, ratio of GI50 for human PANC1 cells to MIC for dormant stage of Mycobacterium tuberculosis H37Ra ATCC 25177 infected in human THP1 cells; assay type: toxicity, cell-based; conditions: PANC-1 cells, read-out: Selectivity Index; how it was run: as §2
[14] = test system: Mycobacterium tuberculosis; test: Antitubercular activity against dormant stage of Mycobacterium tuberculosis H37Ra ATCC 25177 infected in human THP1 cells after 12 days by nitrate reductase assay; assay type: functional; conditions: H37Ra ATCC 25177, 288 h
How it was run: (§4)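 Ex vivo test of H37Ra in THP-1 cells by nitrate reductase assay, absorbance read at 540 nm. Active stage incubated 8 days and dormant stage 12 days. H37Ra (ATCC 25177) grown in M. pheli medium to OD 1.0 and subcultured once from -70°C stock.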

[15] = Cytotoxicity against human HeLa cells assessed as growth inhibition by MTT assay; assay type: cell-based; how it was run: as §3
[16] = Selectivity index, ratio of GI50 for human HeLa cells to MIC for dormant stage of Mycobacterium tuberculosis H37Ra ATCC 25177 infected in human THP1 cells; assay type: toxicity, cell-based; conditions: read-out: Selectivity Index; how it was run: as §2
[17] = Selectivity index, ratio of GI50 for human HeLa cells to MIC for dormant stage of Mycobacterium tuberculosis H37Ra ATCC 25177; assay type: toxicity, cell-based; conditions: read-out: Selectivity Index; how it was run: as §2
[18] = Selectivity index, ratio of GI50 for human HeLa cells to MIC for active stage of Mycobacterium tuberculosis H37Ra ATCC 25177 infected in human THP1 cells; assay type: toxicity, cell-based; conditions: read-out: Selectivity Index; how it was run: as §2
[19] = test system: Mycobacterium tuberculosis; test: Antitubercular activity against active stage of Mycobacterium tuberculosis H37Ra ATCC 25177 infected in human THP1 cells after 8 days by nitrate reductase assay; assay type: functional; conditions: H37Ra ATCC 25177, 192 h; how it was run: as §4
[20] = Selectivity index, ratio of GI50 for human PANC1 cells to MIC for active stage of Mycobacterium tuberculosis H37Ra ATCC 25177 infected in human THP1 cells; assay type: toxicity, cell-based; conditions: PANC-1 cells, read-out: Selectivity Index; how it was run: as §2

Structure (SMILES)	MIC [1] [µg/mL]	selectivity ratio [2]	GI50 [3] [µg/mL]	GI50 [4] [µg/mL]	GI50 [5] [µg/mL]	selectivity ratio [6]	selectivity ratio [7]	selectivity ratio [8]	selectivity ratio [9]	selectivity ratio [10]	MIC [11] [µg/mL]	selectivity ratio [12]	selectivity ratio [13]	MIC [14] [µg/mL]	GI50 [15] [µg/mL]	selectivity ratio [16]	selectivity ratio [17]	selectivity ratio [18]	MIC [19] [µg/mL]	selectivity ratio [20]
COc1cc(-c2nc(SCCCn3cnc4sc5c(c4c3=O)CCCC5)n(C)c(=O)c2C#N)cc(OC)c1OC	26.1 (≈ 45 µM)	3	89.7 (≈ 155 µM)	24.8 (≈ 42.8 µM)	95.7 (≈ 165 µM)	4	3	1	4	1	27.9 (≈ 48.1 µM)	4	1	21.5 (≈ 37.1 µM)	70.7 (≈ 122 µM)	3	3	3	26.9 (≈ 46.4 µM)	1
COc1cc(-c2nc(SCCCn3cnc4sc5c(c4c3=O)CCCC5)n(CCCn3cnc4sc5c(c4c3=O)CCCC5)c(=O)c2C#N)cc(OC)c1OC	> 30	3	81.4 (≈ 100 µM)	> 100	83.1 (≈ 102 µM)	< 3	3	> 3	3	> 3	> 30	< 3	> 3	> 30	89.6 (≈ 110 µM)	< 3	3	3	> 30	> 3
COc1cc(-c2nc(SCCCn3cnc4sc5c(c4c3=O)CCCC5)n(CCC(F)(F)C(F)(F)C(F)(F)C(F)(F)C(F)(F)C(F)(F)F)c(=O)c2C#N)cc(OC)c1OC	11.7 (≈ 12.8 µM)	> 3	> 100	> 100	> 100	> 3	> 3	> 3	> 11	> 8	> 30	> 8	> 11	8.8 (≈ 9.65 µM)	> 100	> 11	> 8	> 3	> 30	> 3
CCCCCn1c(SCCCn2cnc3sc4c(c3c2=O)CCCC4)nc(-c2cc(OC)c(OC)c(OC)c2)c(C#N)c1=O	> 30	> 3	> 100	> 100	> 100	> 3	2	> 3	> 3	> 3	> 30	> 3	> 3	> 30	73 (≈ 115 µM)	2	2	2	> 30	> 3
N#Cc1c(-c2ccc(O)cc2)[nH]c(=S)[nH]c1=O	> 30	3	93 (≈ 379 µM)	89.1 (≈ 363 µM)	87.4 (≈ 356 µM)	< 3	3	3	3	< 3	> 30	< 3	< 3	> 30	90.8 (≈ 370 µM)	< 3	3	3	> 30	3

Source: ChEMBL document CHEMBL3992538, “Hybrids of thienopyrimidinones and thiouracils as anti-tubercular agents: SAR and docking studies” (Eur J Med Chem, 2017)
